# High-throughput results from PubChem BioAssay.
# Gli-Sufu antag: blocks Gli-Sufu signaling in a luciferase reporter; Sufu-KO-LIGHT fibroblasts, Gli luciferase reporter luminescence; inhibition, % at 5 µM; 340,000 compounds, 0.74% hits;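 active = inhibition above about 55%, limit read from the data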;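 also: 0% = DMSO-treated cells and 100% = wells with medium but no cells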
# CHOP UPR activ: activators of apoptotic arm of unfolded protein response (CHOP) | 330,000 compounds, 0.34% hits | AID 449763 | CHO-CHOP luciferase reporter, UPR activation, luminescence; percent of tunicamycin response over DMSO baseline | activation, % at 10 µM;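 active = at 10 µM dose, activation of 40% or more, normalized to positive control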;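 also: 100% = tunicamycin at 10 µg/mL and 0% = DMSO alone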
#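 assay system = CHO CHOP reporter cells | amount = 500 CHO-CHOP cells per well | buffer or medium = F12 with 10% FBS | incubation = 16-18 h cell attachment, then 6 h compound exposure, 37 °C | detection = luminescence read with Steady-Glo | read-out = percent activation relative to tunicamycin control | controls = tunicamycin high control, DMSO low control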
# UPR XBP1 act: activators of adaptive arm of unfolded protein response (XBP1); CHO-XBP1 luciferase reporter, IRE1-XBP1 UPR activation, luminescence; percent of tunicamycin response, DMSO as zero; activation, % at 20 µM; 330,000 compounds, 0.33% hits; AID 463104;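 active = versus positive control, 20 µM dose yields 30% or more activation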;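 also: 100% = tunicamycin at 10 µg/mL and 0% = DMSO only wells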
#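 Material – CHO cell line with stable XBP1 luciferase reporter · Buffer or medium – F12 plus 10% FBS · Compound – single point, 20 µM final compound, 1% DMSO · Schedule – 16-18 h cell attachment at 37 °C, then 6 h compound exposure · Signal – Steady-Glo luminescence read · Benchmarks – high control tunicamycin 10 µg/mL final, low control DMSO vehicle only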
# 697 NFkB inh: inhibitors of the PMA/ionomycin-induced NF-kB reporter in 697 B cells. 697 B-cell NF-kB luciferase reporter, 16 h. inhibition, % at 4 µM. 330,000 compounds, 0.33% hits. AID 435022; in the data active = inhibition above about 35%
# CHOP inhibitor: inhibitors of CHOP induction in ER stress response | CHO-K1 CHOP-promoter luciferase, tunicamycin-induced, 15-18 h | inhibition, % at 10 µM | 220,000 compounds, 3.8% hits | AID 2732;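 active = compounds that reduced the stress-induced luciferase reporter signal by more than about 70% of percent inhibition, limit read from the data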;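 also: 0% = tunicamycin plus vehicle and 100% = wells without tunicamycin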
# Jurkat NFkB inh: inhibitors of the PMA/ionomycin-induced NF-kB reporter in Jurkat cells | 330,000 compounds, 0.53% hits | inhibition, % at 4 µM | PMA/ionomycin-induced NF-kB luciferase reporter, luminescence; in the data active = inhibition above about 50%
# * = called active by the depositor; x = no result given. Rows were chosen to be rich in hits. Some 3.9% of all compounds tested hit in one or more screens of this group.
SMILES,Gli-Sufu antag,CHOP UPR activ,UPR XBP1 act,697 NFkB inh,CHOP inhibitor,Jurkat NFkB inh
CCSc1nnc(NC(=O)NC(C)(C(F)(F)F)C(F)(F)F)s1,-1.1,1.0,-0.9,-21.5,9.5,-7.0
CCC1CSC(Nc2ccc(C(=O)/C=C/c3ccc(Br)cc3)cc2)=N1 (centres undefined),37.3,2.1,3.7,-2.9,89.4*,-2.7
CC(=O)N1CCCc2cc(S(=O)(=O)CCC(=O)Nc3cccc(C)c3C)ccc21,-6.6,-0.5,-3.7,3.1,x,5.7
C=CCOc1cccc(CNCc2ccncc2)c1,5.5,-1.2,-4.8,-16.1,x,4.5
CCOc1ccc(NC(=O)c2ccc3[nH]c(=O)c(=O)[nH]c3c2)cc1,-3.6,-0.8,-8.0,6.7,x,2.4
Cc1onc(C(=O)NC2CCCCC2)c1[N+](=O)[O-],21.6,2.5,0.2,10.3,x,2.8
CCCC(=O)Nc1nnc(SCC(=O)Nc2nc(C)cs2)s1,2.8,1.1,-2.7,16.0,x,-7.6
Cc1nn(-c2ccccc2)c2c1C(c1cccs1)C(C#N)=C(N)O2 (centres undefined),15.7,-0.9,3.8,5.2,15.8,12.0
CCc1ccc2c(c1)C(=O)C[C@]1(CCC[C@H](C)C1)O2,-17.7,0.3,0.5,2.3,x,4.8
COc1cccc(NC(=O)CCCOc2cc(=O)n(C)c3ccccc23)c1,-3.5,-2.3,3.0,4.3,-6.6,-12.1
C#C[C@]1(O)CC[C@H]2[C@@H]3CCc4cc(OC)ccc4[C@H]3CC[C@@]21C,-16.2,7.8,0.1,-29.0,70.1*,-36.3
CCOC(=O)C1CCCN(C(=O)Cn2nc(C)c3c(C)n(-c4ccccc4)nc3c2=O)C1 (centres undefined),18.5,1.3,-1.7,-34.3,x,4.7
O=C(COC(=O)CCN1C(=O)/C(=C\C=C\c2ccccc2)SC1=S)Nc1cc(F)ccc1F,11.6,-2.4,-3.3,2.3,77.3*,16.0
COC(=O)c1ccc(COC(=O)c2ccc(N(C)C)cc2)cc1,-22.6,1.9,-1.1,-89.2,79.8*,-19.4
COC(=O)c1ccc(Oc2nc3c(c(=O)n(C)c(=O)n3C)n2CCC(C)C)cc1,15.3,1.5,-4.4,-15.3,75.4*,7.7
CCCCCC1CC(CC(=O)NC(=S)Nc2ccc([N+](=O)[O-])cc2)C(=O)O1 (centres undefined),-1.0,-2.2,-5.7,9.2,85.0*,-10.0
CCCCn1c(/C=C/c2ccco2)nc2ccccc21,-4.9,1.9,-1.6,9.0,-29.1,0.1
CCc1ccc(N2C(=O)c3sc4nnc(-c5ccccc5)c(=O)n4c3C2=O)cc1,-4.0,0.0,-3.2,7.5,70.9*,15.2
O=C(Nc1ccc(F)cc1)Nc1cc(OCC(F)(F)F)cc(OCC(F)(F)F)c1,20.8,27.4,3.6,-1.1,102.2*,25.6
Cc1ccc(S(=O)(=O)c2c(C)nn(C(C)(C)C)c2OC(=O)c2ccc(Br)o2)cc1,7.5,8.7,3.0,-37.0,72.2*,4.8
COc1cc(/C=N/NC(=O)c2cccc(C)c2)ccc1OCC(=O)Nc1ccccc1,-9.0,2.3,5.1,10.2,x,-46.1
COCCCN1C(=O)c2[nH]nc(-c3ccccc3O)c2C1c1cccc(Cl)c1 (centres undefined),3.0,-1.9,1.6,-74.7,x,21.7
CCC(=O)NC1=C(C#N)C2(CCCC2)Cc2ccccc21,0.4,0.4,2.4,0.5,12.3,-6.2
CC(C)N(Cc1ccccc1)C(=O)COC(=O)c1ccc(O)cc1,-28.7,-0.4,3.1,16.8,x,-3.0
COc1cc([C@@H]2C[C@H]3CN(c4ccccc4)C(=O)[C@]34CCCN24)cc(OC)c1OC,-1.6,1.2,-3.1,16.0,78.0*,-1.2
SMILES,Gli-Sufu antag,CHOP UPR activ,UPR XBP1 act,697 NFkB inh,CHOP inhibitor,Jurkat NFkB inh
N#Cc1ccccc1NC(=O)COC(=O)c1c[nH]c2ccccc12,-9.1,1.0,1.7,21.4,x,16.9
Cc1cccc(OCC(=O)N(C)c2c(N)n(Cc3ccccc3)c(=O)[nH]c2=O)c1C,-4.5,0.1,0.1,8.2,x,-0.7
CC(C)C(OC(=O)c1nsc(Cl)c1Cl)C(=O)NCc1ccccc1 (centres undefined),-5.8,-0.1,-2.9,11.2,x,0.1
Cc1cc(C(=O)COC(=O)c2ccc[nH]c2=O)c(C)n1-c1ccc(F)cc1,-38.7,-6.9,-5.2,-66.5,75.2*,-45.6
N#Cc1nc(-c2ccccc2F)oc1NC1CCCCC1,-9.5,1.3,6.5,-12.9,80.4*,-1.1
CCNc1nc(Sc2ccc(C)cc2)cc(C(F)(F)F)n1,-4.0,-0.9,3.8,-24.5,86.8*,6.2
C=CCn1c(SCC(O)Cn2c3ccccc3c3ccccc32)nnc1-c1ccco1 (centres undefined),-0.8,-1.9,2.1,1.0,77.2*,2.1
COc1cc2c(cc1OC)C1Cc3ccc(OC)c(OC)c3CN1CC2 (centres undefined),2.1,-0.4,2.2,-11.2,11.7,-12.5
COc1ccc2c(c1)Cc1sc(NC(=O)c3cccs3)nc1-2,-91.5,4.7,-1.2,16.2,73.6*,7.7
COc1ccc(/C=C/C(=O)c2ccc(Cl)s2)cc1O,2.5,11.3,-0.5,-2.1,84.7*,-35.1
O=c1oc2cc(OCc3ccc([N+](=O)[O-])cc3)ccc2c2c1CCCC2,-23.4,10.5,27.2,-19.2,76.9*,-36.8
COC(=O)c1ccc2c(=O)n(Cc3ccco3)c(SCC(=O)Nc3cc(C)on3)nc2c1,7.3,0.6,3.6,-51.4,90.7*,-3.7
COc1ccc(N2CCN(CCCNC(=O)C(=O)c3c(C)[nH]c4ccccc34)CC2)cc1,-18.0,0.4,-1.9,-6.4,x,-0.3
CS(=O)(=O)c1ccc2nc(NC(=O)Nc3ccc(Cl)c(Cl)c3)sc2c1,19.8,6.4,15.0,3.3,13.2,-7.4
CCc1cc(C(=O)Cc2cnn(-c3ccccc3)c2)c(O)cc1O,10.7,-2.2,-2.0,-1.3,77.5*,14.4
O=C(Nc1cccc(S(=O)(=O)N2CCCCC2)c1)Nc1ccc(Cl)cc1Cl,-5.5,1.5,9.3,12.3,88.0*,5.9
C(=N\n1cnnc1)/c1cn(Cc2ccccc2)c2ccccc12,-11.0,-2.6,4.2,1.6,25.5,5.8
O=S(=O)(c1ccccc1)c1cnn2c(C(F)(F)F)cc(-c3ccccc3)nc12,7.1,-0.7,-1.8,19.5,12.5,0.2
NC(=O)CC(NC(=O)Cc1ccc(Br)cc1)c1ccc(NCCc2cccc(F)c2)c([N+](=O)[O-])c1 (centres undefined),-25.4,-1.5,-3.0,-0.8,-2.3,-0.2
Cc1ccc(C2CC2c2n[nH]c(=S)n2-c2cccc(C)c2)cc1 (centres undefined),21.7,-0.6,0.3,-25.2,18.7,-16.1
COC(=O)c1ccc(N2CCN(S(=O)(=O)c3ccc(C)cc3)CC2)c([N+](=O)[O-])c1,12.4,6.2,0.9,4.2,75.4*,4.7
CCOP(=O)(c1ccccc1)c1nc(-c2ccccc2C)oc1N1CCCCC1 (centres undefined),5.0,-1.1,-1.5,-1.7,91.3*,-18.0
COc1cc(C(=O)NCCCC2CCCC2)ccc1OC1CCN(C(C)=O)CC1,-2.2,0.8,1.3,-59.3,x,-11.7
CC(C)c1ccc(NC(=O)C2CCN(S(=O)(=O)c3ccc4c(c3)C(C)(C)C(=O)N4C)CC2)cc1,11.0,3.6,-4.9,-10.8,x,13.8
CCOC(=O)C1=C(C)NC2=C(C(=O)CCC2)C1c1cccnc1 (centres undefined),x,1.4,-1.5,15.3,4.7,-3.6
